This is a sample that favours compounds with a hit; in the whole collection about 3.3% have one here.
AHR activator: AHR activators, primary screen, cell-based, luminescence, luciferase reporter, human; Aryl hydrocarbon receptor (Homo sapiens), P35869; AHR-responsive luciferase reporter cells; activation, % at 5 µM; 320,000 compounds, 2.5% hits; AID 2796, 2010; in the data active = activation above about 47%;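 note: 0% = vehicle wells and 100% = reference agonist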
Target sequence (P35869 whole entry, looked up): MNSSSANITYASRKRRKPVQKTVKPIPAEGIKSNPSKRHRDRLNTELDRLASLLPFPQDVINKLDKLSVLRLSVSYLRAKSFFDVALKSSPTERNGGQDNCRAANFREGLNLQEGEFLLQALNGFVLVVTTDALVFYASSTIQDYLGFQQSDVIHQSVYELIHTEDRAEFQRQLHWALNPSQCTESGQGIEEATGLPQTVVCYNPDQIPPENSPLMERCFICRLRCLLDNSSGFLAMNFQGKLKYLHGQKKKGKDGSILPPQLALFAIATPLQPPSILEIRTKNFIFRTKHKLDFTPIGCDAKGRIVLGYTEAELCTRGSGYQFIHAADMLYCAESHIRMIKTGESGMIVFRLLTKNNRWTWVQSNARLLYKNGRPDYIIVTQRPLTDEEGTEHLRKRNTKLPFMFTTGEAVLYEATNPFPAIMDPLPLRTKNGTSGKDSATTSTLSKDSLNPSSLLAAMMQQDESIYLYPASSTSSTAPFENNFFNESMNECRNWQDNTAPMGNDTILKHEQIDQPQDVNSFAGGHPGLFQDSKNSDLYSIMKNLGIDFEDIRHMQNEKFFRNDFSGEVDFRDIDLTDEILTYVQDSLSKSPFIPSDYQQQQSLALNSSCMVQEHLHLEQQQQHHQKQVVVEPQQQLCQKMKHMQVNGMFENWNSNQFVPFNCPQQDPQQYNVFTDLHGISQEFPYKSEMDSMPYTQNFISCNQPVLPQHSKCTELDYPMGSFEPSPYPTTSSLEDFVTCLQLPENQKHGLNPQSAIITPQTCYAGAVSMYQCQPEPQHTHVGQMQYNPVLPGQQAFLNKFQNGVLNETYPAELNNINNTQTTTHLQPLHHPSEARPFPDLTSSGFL
GAA850 FXN act: FXN promoter activators, primary screen, cell-based, luciferase luminescence, HEK293 lucGAA850; 360,000 compounds, 0.56% hits; AID 540364, 2011; HEK293 lucGAA850 FXN promoter luciferase reporter, 24 h; percent of 10 µM SAHA response; activation, % at 6 µM;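 active = activation above the average of all compounds screened plus 3 SD, cutoff fixed separately per campaign, cut at about 7.5% in these data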;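 note: 0% = DMSO wells and 100% = 10 µM SAHA wells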
STAT3 act-1: IL-6 driven STAT3 reporter potentiators, primary screen, U3A cells, luciferase, luminescence, MLSCN library. activation (% of control), % at 5.6 µM. IL-6 STAT3-luciferase reporter; 100% = signal with IL-6 EC80 alone. 190,000 compounds, 0.91% hits;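 active = activation above the screen-wide mean of compound activation plus 3 SD, cut at about 130% in these data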;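 note: 0% = background luminescence of wells with medium and substrate only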
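Test system: Human STAT1-deficient U3A cells with stable STAT3-luciferase reporter | Also added: Interleukin-6, 33 ng/mL | Timing: Compound pre-incubation 1 h before IL-6, then 6 h stimulation at 37 °C | Technique: Luciferase reporter luminescence | Read-out: Percent of IL-6-only median luminescence | Benchmarks: IL-6-only wells as 100% reference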
ABCB6 inh 2: ABCB6 transporter inhibitors, primary screen, K562-ABCB6 cells, flow cytometry, MLPCN library; ATP-binding cassette sub-family B member 6 (Homo sapiens), Q9NP58; K562-ABCB6 porphyrin accumulation, 1 h; stronger effect = lower value; fluorescence ratio to DMSO, % at 10 µM; 360,000 compounds, 0.19% hits; AID 602162, 2011;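 active = fluorescence ratio to DMSO below 75%, the collection mean minus 3 SD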;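 note: signal is porphyrin accumulated inside mitochondria; 100% equals median channel fluorescence of DMSO control wells; lower ratio means ABCB6 inhibition with less porphyrin fluorescence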
STAT3 act-2: STAT3 reporter potentiators, retest of hits, confirmation, U3A cells, luciferase, luminescence; potentiation (% of control), % at 5.7 µM; AID 1267, 2008; 1,200 compounds, 64% hits; shares compounds with STAT3 act-1; IL-6 potentiation; U3A cells lack STAT1; 100 means same as IL-6 alone;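 active = percent activation of the STAT3 luciferase reporter above a set limit taken from the earlier primary screen, cut at about 130% in these data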;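 note: 0% = background signal of medium plus substrate and 100% = median of IL-6 with DMSO wells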
NFkB act 2: NF-kB reporter activators in human cells, counter-screen for STAT3 activator project; shares compounds with STAT3 act-1; NF-kappaB reporter activation; activation (% of control), % at 5.7 µM; 1,200 compounds, 11% hits; AID 1309, 2008; in the data active = activation above about 120%;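 note: reporter induced by TNF-alpha stimulation; 100% = median of stimulated DMSO wells and 0% = no signal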
STAT1 act STAT3c: STAT1 reporter activators, IFN-gamma induced, counter-screen for STAT3 activator project, cell-based, NIH 3T3, luciferase luminescence. shares compounds with STAT3 act-1. NIH 3T3 STAT1-luciferase reporter. activation (% of control), % at 5.7 µM. 1,200 compounds, 13% hits. AID 1318, 2008;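 active = activation above the solvent-only control well mean plus 3 SD, set per screening run, cut at about 120% in these data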;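 note: 100% = IFN-gamma with DMSO median signal so 100% means no change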
Numbers without * were called inactive; . = no result given.

SMILES	AHR activator	GAA850 FXN act	STAT3 act-1	ABCB6 inh 2	STAT3 act-2	NFkB act 2	STAT1 act STAT3c
COc1ccccc1OCC(O)Cn1c(=N)n(Cc2ccccc2)c2ccccc21 (stereo not drawn)	28.1	-10.8	96.1	93.0	.	.	.
COc1ccc(/C=C/C(=O)c2cc(F)ccc2OC(=O)c2ccccc2OC)cc1OC	.	4.1	156.0*	98.0	113.8	168.2*	107.6
CN(C(=O)COc1ccccc1)c1nc(-c2ccc(F)cc2)cs1	1.8	2.7	94.8	96.0	.	.	.
COc1ccc(CCN2C(=O)CCC2(C)C(=O)NC2CCCC2)cc1OC (stereo not drawn)	1.1	0.8	101.2	97.0	.	.	.
CC(SC#N)C(=O)C12CC3CC(CC(C3)C1)C2 (stereo not drawn)	2.8	0.4	92.6	102.0	.	.	.
Cc1ccccc1N1CCN(Cc2c[nH]c3ccccc23)CC1	8.2	-3.3	143.5*	101.0	137.1*	99.2	95.9
COc1ccc(CNS(=O)(=O)NCc2ccc(C)cc2)cc1OC	6.2	-0.7	92.9	97.0	.	.	.
O=C1c2ccccc2CC1Sc1nnc(-c2ccccn2)o1 (stereo not drawn)	.	1.0	148.8*	115.0	130.1	103.8	101.0
O=C(Nc1nc2ccccc2[nH]1)c1cc(F)cc(F)c1	15.5	2.6	.	98.0	.	.	.
Oc1c(Cl)cc(Cl)cc1C1=NNC(c2ccc(Cl)cc2)C1 (stereo not drawn)	.	2.3	152.0*	97.0	147.1*	106.7	98.0
c1ccc2c(c1)[nH]c1c(N3CCSCC3)ncnc12	42.3	0.9	112.5	85.0	.	.	.
C=CCn1c(=O)c2ccccc2n2c(SCc3nc4ccccc4s3)nnc12	29.9	3.2	144.2*	94.0	141.8*	122.5*	135.5*
COc1ccc(-n2c(SCC(=O)NCc3ccco3)nc3c([nH]c4ccccc43)c2=O)cc1	28.7	0.0	153.8*	99.0	136.6*	103.6	106.1
N/C(=N\OC(=O)c1cc(Cl)ccc1Cl)c1cccnc1	34.2	3.8	162.8*	97.0	152.0*	120.9*	134.9*
Cc1noc(C)c1C(=O)OCC(=O)Nc1c(F)cccc1F	-1.7	-1.2	98.8	98.0	.	.	.
Cc1cccc(C)c1NC(=O)CN(C)CC(=O)Nc1cc(Cl)ccc1C#N	13.1	0.2	138.3*	90.0	125.1	103.0	95.0
Cc1ccccc1C(=O)Nc1nnc([C@@H]2C[C@H](O)[C@@H](CO)O2)s1	.	-0.6	.	102.0	.	.	.
CCN1C(=O)[C@H]2[C@@H](c3ccc(-c4ccc(C(C)=O)cc4)cc3)N[C@@](Cc3ccccc3)(C(=O)OC)[C@H]2C1=O	5.1	-4.4	.	100.0	.	.	.
CN/N=C(\Cc1nc2ccccc2[nH]1)c1ccc([N+](=O)[O-])cc1	.	-0.6	136.0*	110.0	165.8*	119.0	115.8
O=C1C=C(Nc2ccccc2)c2ccccc2C1=O	.	0.7	119.9	113.0	.	.	.
Cc1cccc(C2c3[nH]c4ccccc4c3CCN2C(=O)c2ccc(=O)[nH]c2)n1 (stereo not drawn)	10.5	1.8	143.2*	100.0	120.1	100.8	99.2
Cc1ccc(C)c(N2N=C(C(=O)Nc3cccnc3)CCC2=O)c1	3.7	1.1	.	91.0	.	.	.
CCC12C(=O)C(CC)(C(c3ccccc3)=C1c1ccccc1)[C@@H]1C(=O)N(c3ccc(C)cc3)C(=O)C12 (stereo partly drawn)	-2.8	4.4	96.1	102.0	.	.	.
NC(=O)N=Nc1c2[nH]c3ccccc3nc-2c2ccccc12	-3.3	-1.9	.	102.0	.	.	.
COc1ccc(Cl)cc1NC(=O)Nc1ccc(Br)cn1	29.3	-0.4	159.5*	96.0	143.7*	101.2	89.9
O=C(N/N=C/c1ccc(-c2cccc([N+](=O)[O-])c2)o1)c1cccs1	27.0	5.0	137.3*	102.0	125.1	113.0	106.9
CC(=O)c1cc(C(=O)N2CCc3c([nH]c4ccccc34)C2CC(C)C)[nH]n1 (stereo not drawn)	15.6	1.5	145.1*	88.0	142.6*	94.1	93.5
CCCS(=O)(=O)n1nc(-c2ccc(OC)cc2)cc1N	24.7	0.0	101.3	92.0	.	.	.
COCCNc1nnc(SCC(=O)c2c[nH]c3ccccc23)s1	26.4	2.4	140.6*	128.0	136.1*	103.6	97.5

Screening data: PubChem BioAssay, several laboratories
